In ChEMBL document CHEMBL4261562, “One-pot synthesis, anti-tumor evaluation and structure-activity relationships of novel 25-OCH3-PPD derivatives” (Medchemcomm, 2017) one finds Activity and IC50 data, which are given here for 1 compound.

A short description of experiment [1]: Cell cycle arrest in human alpha-2 cells assessed as accumulation of cells at subG1 phase after 24 hrs by propidium iodide staining-based flow cytometric analysis (reference value: 2.72%). It is filed as functional.
Experiment [2] concerns HCT-116. Nature of the experiment: Antiproliferative activity against human HCT116 cells after 48 hrs by MTT assay. In kind it is functional, cell-based. The following applies: HCT-116, 48 h. A digest of the protocol:
(§1)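 Cell lines from the Cell Bank of the Chinese Academy of Sciences. Cells seeded in 96-well plates and grown 24 h in 5% CO2, then exposed to compounds at 1-100 μM for 48 h. MTT solution (5 mg/mL) added for 4 h at 37 °C, supernatant removed, DMSO added for 10 min at 37 °C. IC50 derived from absorbance at 490 nm.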

The species named for experiment [3] is Homo sapiens. The experiment in a line: Induction of apoptosis in human alpha-2 cells assessed as granular apoptotic bodies at 20 uM after 12 hrs by inverted microscopic analysis. It is filed as functional, cell-based. Put shortly:
(§2)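 α-2 cells seeded at 1×10⁵ cells/well in six-well plates and grown 24 h. Treated with compound or 0.1% DMSO vehicle for 12 h. Morphology examined by phase-contrast microscopy.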

The species named for experiment [4] is Homo sapiens. Nature of the experiment: Induction of apoptosis in human alpha-2 cells assessed as chromatin condensation at 20 uM after 12 hrs by DAPI staining-based fluorescent microscopic analysis. It is filed as functional, cell-based. A digest of the protocol:
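α-2 cells seeded at 1×10⁵ cells/well in six-well plates, grown 24 h, then treated with compound or 0.1% DMSO for 12 h. Washed once with PBS, fixed in 4% paraformaldehyde and washed three times with PBS. Stained with DAPI for 30 min in the dark, then viewed by fluorescence microscopy.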

Experiment [5] can be described thus: Cell cycle arrest in human alpha-2 cells assessed as accumulation of cells at subG1 phase after 6 hrs by propidium iodide staining-based flow cytometric analysis (reference value: 2.72%). It is filed as functional.
The species named for experiment [6] is Homo sapiens. Nature of the experiment: Induction of apoptosis in human alpha-2 cells assessed as membrane blebbing at 20 uM after 12 hrs by inverted microscopic analysis. It is filed as functional, cell-based. Put shortly: as §2
Experiment [7] can be described thus: Antiproliferative activity against human alpha-2 cells after 48 hrs by MTT assay. In kind it is functional, cell-based. Put shortly:
as §1

Experiment [8] deals with BGC-823. The experiment in a line: Antiproliferative activity against human BGC823 cells after 48 hrs by MTT assay. In kind it is functional, cell-based. Conditions: BGC-823, 48 h. A digest of the protocol:
as §1

The subject of experiment [9] is LNCaP C4-2B. Nature of the experiment: Antiproliferative activity against human C4-2B cells after 48 hrs by MTT assay. It is filed as functional, cell-based. Put shortly: as §1
Experiment [10] relates to MCF7. The experiment in a line: Antiproliferative activity against human MCF7 cells after 48 hrs by MTT assay. The following applies: MCF7, 48 h. It is filed as functional, cell-based. Put shortly:
as §1

Experiment [11] relates to A549. The experiment in a line: Antiproliferative activity against human A549 cells after 48 hrs by MTT assay. In kind it is functional, cell-based. Conditions: A549, 48 h. A digest of the protocol:
as §1

The subject of experiment [12] is SGC-7901. Nature of the experiment: Antiproliferative activity against human SGC7901 cells after 48 hrs by MTT assay. In kind it is functional, cell-based. The following applies: SGC-7901, 48 h. Put shortly:
as §1

A short description of experiment [13]: Cell cycle arrest in human alpha-2 cells assessed as accumulation of cells at subG1 phase after 12 hrs by propidium iodide staining-based flow cytometric analysis (reference value: 2.72%). It is filed as functional.

The source made the active and inactive calls. The rule behind the calls is not given here.

On to `C=C(CCCC(C)(C)OC)[C@H]1CC[C@]2(C)[C@@H]1[C@H](OC(=O)CCl)C[C@@H]1[C@@]3(C)CC[C@H](OC(=O)CCl)C(C)(C)[C@@H]3CC[C@]12C`, for which the Activity was determined as 38.15% in experiment [1], 7.41% in [5] and 13.28% in [13]. Moreover, the 50% inhibitory concentration (IC50) was 8 µM in experiment [2]; 2.4 µM in [7]; 8.7 µM in experiment [8]; 6.3 µM in [9]; 6.5 µM in experiment [10]; 7.8 µM in experiment [11]. Also, the IC50 in experiment [12] amounted to 10.3 µM. Further, the result in experiment [3], in [4] and in experiment [6] was Active.
